Calls of active or inactive are those of the source. The calls are words filed in the database; no cut-off is given here.
Tests used:
Hepa-1c1c7 [1] = experiment: Antioxidant activity in mouse Hepa-1c1c7 cells assessed as increase in total thiol content at […] after 48 hrs; format: functional, cell-based
Outline: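 Hepa1c1c7 cells (1 x10⁶) exposed to compounds for 48 h (DMSO vehicle diluted 1000-fold; DMSO-treated cells as comparator). Total cellular thiols measured by glutathione disulfide reductase/DTNB enzymatic cycling. Four repeats, mean ± S.D.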

Lymphocyte [2] = experiment: Inhibition of methyl methanesulphonate-induced DNA damage in human lymphocyte assessed as tail length at 10 ug/ml after 1 hr before MMS challenge measured after 3 hrs by comet assay; format: functional
Hepa-1c1c7 [3] = experiment: Induction of GST activity in mouse Hepa-1c1c7 cells at 10 ug/ml after 48 hrs by bicinchoninic acid assay; format: cell-based
Outline: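 Hepa1c1c7 cells in DMEM with 10% FBS, 37 °C, 5% CO₂, treated 48 h with compounds (DMSO diluted 1000-fold). Total GST activity read kinetically at 340 nm. Activity normalized to protein by BCA and given relative to DMSO control (100%). Four repeats, mean ± S.D.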

[4] = target: T1, Epoxide hydrolase 1 (Mus musculus) (UniProt Q9D379); experiment: Induction of mEH enzyme in mouse Hepa-1c1c7 assessed as formation of 7(29,39-dihydroxy)propoxycoumarin at 10 µg/ml after 48 hrs
T1 sequence (whole entry): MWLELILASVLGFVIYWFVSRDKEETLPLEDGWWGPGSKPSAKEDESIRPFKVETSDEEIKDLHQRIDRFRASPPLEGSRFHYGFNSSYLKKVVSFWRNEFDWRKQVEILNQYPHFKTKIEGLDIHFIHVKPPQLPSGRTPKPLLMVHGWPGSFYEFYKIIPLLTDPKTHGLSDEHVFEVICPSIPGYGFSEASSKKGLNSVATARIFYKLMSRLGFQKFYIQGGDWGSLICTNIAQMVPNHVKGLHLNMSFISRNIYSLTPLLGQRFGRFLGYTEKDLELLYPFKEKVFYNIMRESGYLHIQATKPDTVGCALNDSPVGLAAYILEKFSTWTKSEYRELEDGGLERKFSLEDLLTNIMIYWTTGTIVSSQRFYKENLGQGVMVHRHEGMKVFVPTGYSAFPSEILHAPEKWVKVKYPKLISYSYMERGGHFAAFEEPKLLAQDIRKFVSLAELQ

[5] = Cytotoxicity against human lymphocytes after 48 hrs by MTT assay; format: functional, cell-based; conditions: lymphocyte
Outline: (§1)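 MTT reduction assay: cells seeded at 5 x10⁴ cells/well and incubated 48 h at 37 °C with various concentrations of compounds. Formazan solubilized in acidic isopropanol.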

Hepa-1c1c7 [6] = experiment: Inhibition of CYP1A in mouse Hepa-1c1c7 cells at 1 ug/ml assessed as dealkylation rate of 3-cyano-7-ethoxycoumarin; format: cell-based
[7] = Antioxidant activity assessed as peroxyl radical scavenging activity by ORAC assay; format: functional
Lymphocyte [8] = experiment: Inhibition of methyl methanesulphonate-induced DNA damage in human lymphocyte assessed as inhibition of tail moment at 10 ug/ml after 1 hr before MMS challenge measured after 3 hrs by comet assay; format: functional, cell-based
[9] = Antioxidant activity assessed as hydroxyl radical scavenging activity by ORAC assay; format: functional
[10] = Cytotoxicity against mouse Hepa-1c1c7 cells after 48 hrs by MTT assay; format: functional, cell-based; outline: as §1

Row | SMILES | Activity (Hepa-1c1c7 [1]) | Activity (Lymphocyte [2]) [micrometer] | Activity (Hepa-1c1c7 [3]) | Activity [4] | IC50 [5] [µg/mL] | inhibition (Hepa-1c1c7 [6]) [%] | Activity [7] | Activity (Lymphocyte [8]) | Activity [9] | IC50 [10] [µg/mL]
1 | O=C(C[n+]1ccccc1)c1ccc2c(c1)CCCC2.[Br-] | Active | 34.31 | Active | Active | > 50 | < 10 | Active | Active | Active | > 50
2 | COC(=O)c1c(C(=O)OC)c2cc(C)ccn2c1C(=O)c1ccc2c(c1)CCCC2 | Active | 22.8 | – | – | > 50 | < 10 | – | Active | Active | > 50
3 | COC(=O)c1c(C(=O)OC)c2cccc(C)n2c1C(=O)c1ccc2c(c1)CCCC2 | – | 18.3 | Active | – | > 50 | < 10 | – | Active | Active | > 50
4 | COC(=O)c1c(C(=O)OC)c2ccccn2c1C(=O)c1ccc2c(c1)CCCC2 | – | 36.66 | – | – | > 50 | < 10 | – | – | – | > 50
5 | Cc1cccc[n+]1CC(=O)c1ccc2c(c1)CCCC2.[Br-] | – | 17.7 | – | Active | > 50 | < 10 | Active | Active | – | > 50
6 | Cc1cc[n+](CC(=O)c2ccc3c(c2)CCCC3)cc1.[Br-] | – | 59.41 | – | Active | > 50 | < 10 | – | – | – | > 50
7 | c1ccc2c(c1)nc1[nH]c(-c3ccc4c(c3)CCCC4)cn12 | Active | 17.2 | Active | – | > 50 | 26.4 | – | Active | – | > 50
